Data set [1] is described as follows: Antiproliferative activity in Chinese hamster R2 cells deficient in RFC, PCFT, and FRalpha assessed as reduction in cell growth after 96 hrs by Cell-Titer Blue assay. In kind it is cell-based. The note with it: Cricetulus griseus, R2, 96 h.
Data set [2] concerns the target T1, Reduced folate transporter (Homo sapiens) (UniProt P41440).
T1 sequence (whole entry): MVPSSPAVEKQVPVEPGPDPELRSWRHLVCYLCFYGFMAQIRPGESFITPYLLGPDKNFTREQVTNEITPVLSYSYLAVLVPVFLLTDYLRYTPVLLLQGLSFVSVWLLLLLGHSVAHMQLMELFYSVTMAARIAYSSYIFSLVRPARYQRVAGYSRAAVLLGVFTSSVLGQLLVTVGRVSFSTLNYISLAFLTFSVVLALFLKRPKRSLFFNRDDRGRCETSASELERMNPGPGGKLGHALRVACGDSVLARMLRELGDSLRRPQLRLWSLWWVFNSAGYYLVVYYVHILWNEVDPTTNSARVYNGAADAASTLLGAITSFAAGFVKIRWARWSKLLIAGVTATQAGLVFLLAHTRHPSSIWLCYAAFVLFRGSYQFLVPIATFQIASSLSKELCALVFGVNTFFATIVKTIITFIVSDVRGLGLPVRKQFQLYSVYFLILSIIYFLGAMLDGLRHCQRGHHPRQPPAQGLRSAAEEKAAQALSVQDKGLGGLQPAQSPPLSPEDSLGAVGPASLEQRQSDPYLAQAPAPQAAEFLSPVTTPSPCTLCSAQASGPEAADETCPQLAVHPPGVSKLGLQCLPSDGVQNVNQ
The data set can be described thus: Inhibition of human RFC2 expressed in human HeLa R1-11 cells assessed as reduction in [3H]MTX uptake at pH 7.2 at 10 uM measured over 2 mins relative to control. In kind it is cell-based.

The target of data set [3] is T2, Proton-coupled folate transporter (Homo sapiens, UniProt Q96NT5).
T2 sequence (Q96NT5 whole entry): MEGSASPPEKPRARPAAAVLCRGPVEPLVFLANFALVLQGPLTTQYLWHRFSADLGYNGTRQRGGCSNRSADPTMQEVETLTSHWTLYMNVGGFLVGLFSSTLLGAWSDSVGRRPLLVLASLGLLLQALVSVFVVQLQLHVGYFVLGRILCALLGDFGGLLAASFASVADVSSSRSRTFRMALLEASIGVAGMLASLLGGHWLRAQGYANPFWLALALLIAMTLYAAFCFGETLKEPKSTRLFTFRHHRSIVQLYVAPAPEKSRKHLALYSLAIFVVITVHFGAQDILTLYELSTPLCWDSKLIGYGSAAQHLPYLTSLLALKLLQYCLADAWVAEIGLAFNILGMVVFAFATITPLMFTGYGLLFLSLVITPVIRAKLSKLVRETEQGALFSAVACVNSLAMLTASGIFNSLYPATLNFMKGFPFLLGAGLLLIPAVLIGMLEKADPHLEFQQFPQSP
Briefly: Inhibition of human PCFT expressed in Chinese hamster R2/PCFT4 cells assessed as reduction in [3H]MTX uptake at pH 5.5 measured over 2 mins by Dixon plot analysis. The data set is classed as cell-based. In short, it runs like this: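 Competitor concentrations ranged from 0.05 to 0.5 μM. Ki was obtained by Dixon plot. Mean ± SE of four independent experiments.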

The target of data set [4] is T3, Proton-coupled folate transporter (Homo sapiens) (UniProt Q96NT5).
T3 sequence (whole entry): T2 sequence (Q96NT5 whole entry)
The data set can be described thus: Inhibition of human PCFT expressed in Chinese hamster R2/PCFT4 cells assessed as reduction in [3H]MTX uptake at pH 5.5 at 1 uM measured over 2 mins relative to control. The data set is classed as cell-based.

For data set [5], the target named is T3, Proton-coupled folate transporter (Homo sapiens). Briefly: Inhibition of human PCFT expressed in Chinese hamster R2/PCFT4 cells assessed as reduction in [3H]MTX uptake at pH 5.5 at 10 uM measured over 2 mins relative to control. The data set is classed as cell-based.
The target is the same in data set [6]. The data set can be described thus: Inhibition of human PCFT expressed in Chinese hamster R2/PCFT4 cells assessed as reduction in [3H]MTX uptake at pH 5.5 at 1 to 10 uM measured over 2 mins. In kind it is cell-based.
Data set [7] concerns the target Folate receptor alpha (Homo sapiens) (UniProt P15328). The data set can be described thus: Displacement of [3H]folic acid from human FRalpha expressed in Chinese hamster RT16 cells at 10 to 1000 nM after 15 mins. In kind it is cell-based. Put shortly:
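RT16 (FRα) or D4 (FRβ) CHO cells at ~80% confluence were washed with PBS at 4 °C, then with pH 3.5 acetate buffer to strip bound folate, then HEPES-buffered saline pH 7.4. Cells were incubated with 50 nM [³H]folic acid plus competitor (10–1000 nM) for 15 min at 4 °C, washed, and solubilized in NaOH. Bound radioactivity was normalized to protein.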
In general terms: Loss of bound radioactivity is the signal in a displacement assay; it reports binding, not function.

Data set [8] deals with IGROV-1. Briefly: Antiproliferative activity against human IGROV1 cells at 1 to 1000 nM in presence of 320 uM AICA after 96 hrs by Cell-Titer Blue assay. The data set is classed as functional, cell-based. In short, it runs like this:
(§1)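 IGROV1 cells, 2000/well, in folate-free RPMI 1640 with 10% dialyzed FBS, L-glutamine, 25 nM LCV. A range of drug concentrations was given with thymidine (10 μM), adenosine (60 μM) or AICA (320 μM) added. After 96 h, proliferation was measured by Cell-Titer Blue fluorescence. At least triplicate experiments.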

Data set [9] deals with IGROV-1. The data set can be described thus: Antiproliferative activity against human IGROV1 cells at 1 to 1000 nM in presence of 10 uM thymidine after 96 hrs by Cell-Titer Blue assay. In kind it is functional, cell-based. In short, it runs like this:
as §1

For data set [10], the system named is IGROV-1. The data set can be described thus: Antiproliferative activity against human IGROV1 cells at 1 to 1000 nM in presence of 60 uM adenosine after 96 hrs by Cell-Titer Blue assay. The data set is classed as functional, cell-based. In short, it runs like this: as §1
For data set [11], the system named is IGROV-1. Briefly: Anticlonogenic activity against human IGROV1 cells incubated for 24 hrs followed by compound wash out and measured after 10 days by methylene blue staining-based assay. The data set is classed as functional, cell-based. Put shortly: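 IGROV1 cells plated in folate-free RPMI 1640 (pH 7.2), 10% dialyzed FBS, 25 nM LCV. After 24 h adherence, exposed to drug (0–20 μM) for 24 h at pH 6.8 (25 mM PIPES/25 mM HEPES). Washed, then grown drug-free at pH 7.2 (100 mM HEPES) with 25 nM LCV for up to 10 days at 37 °C. Colonies stained with methylene blue and counted electronically. Values normalized to vehicle controls. Triplicate experiments.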

The test system of data set [12] is IGROV-1. The data set can be described thus: Antiproliferative activity against FRalpha […] human IGROV1 KD10 cells after 96 hrs by Cell-Titer Blue assay. The data set is classed as functional, cell-based. The conditions noted are these: IGROV-1, 96 h.
The test system of data set [13] is IGROV-1. Briefly: Antiproliferative activity against FRalpha […] human IGROV1 KD4 cells after 96 hrs by Cell-Titer Blue assay. The data set is classed as functional, cell-based. The note with it: IGROV-1, 96 h.
The test system of data set [14] is IGROV-1. Briefly: Antiproliferative activity against human IGROV1 cells harboring non targeted control shRNA sequence after 96 hrs by Cell-Titer Blue assay. In kind it is functional, cell-based. The note with it: IGROV-1, 96 h.
For another data set, the system named is A2780. Briefly: Antiproliferative activity against human A2780 cells after 96 hrs by Cell-Titer Blue assay. In kind it is functional, cell-based. The note with it: A2780, 96 h.
Data set [15] concerns IGROV-1. Briefly: Antiproliferative activity against wild type human IGROV1 cells after 96 hrs by Cell-Titer Blue assay. The data set is classed as functional, cell-based. The note with it: IGROV-1, 96 h.
The nature of data set [16]: Toxicity in NCR SCID mouse xenografted with human IGROV1 cells assessed as weight loss median nadir at 95 mg/kg, iv treated once daily for 4 days per week for 4 weeks starting from 3 days post implantation and measured at day 14 post last dose relative to control. The note with it: in vivo. In kind it is organism-based.
Data set [17] in a line: Toxicity in NCR SCID mouse xenografted with human IGROV1 cells assessed as weight loss median nadir at 95 mg/kg, iv treated once daily for 4 days per week for 4 weeks starting from 3 days post implantation and measured at day 18 post last dose relative to control. The data set is classed as organism-based. The conditions noted are these: in vivo. (In xenograft studies the graft and the host belong to different species.)

Data set [18] deals with T1, Reduced folate transporter (Homo sapiens). Briefly: Inhibition of human RFC2 expressed in human HeLa R1-11 cells assessed as reduction in [3H]MTX uptake at pH 7.2 at 1 uM measured over 2 mins relative to control. In kind it is cell-based.
Data set [19] in a line: Toxicity in NCR SCID mouse xenografted with human IGROV1 cells assessed as weight loss median nadir at 95 mg/kg, iv treated once daily for 4 days per week for 4 weeks starting from 3 days post implantation and measured after conclusion of therapy. In kind it is organism-based. The note with it: in vivo. In short, it runs like this:
(§2)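 Female ICR SCID mice, 10 weeks old, kept on a folate-deficient diet for 14 days before bilateral subcutaneous IGROV1 implants; a control cohort was fed folate-replete chow. Randomized at 5 mice/group. […] Tumors measured twice weekly; body weights recorded daily.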

Data set [20] relates to IGROV-1. Briefly: Antitumor activity against human IGROV1 cells xenografted in NCR SCID mouse assessed as median tumor burden at 32 mg/kg, iv treated once daily for 4 days per week for 3 weeks starting from 3 days post implantation and measured at day 60 post last dose (reference value: 108 mg). In kind it is functional. In short, it runs like this:
(§3)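 Female ICR SCID mice (10 weeks, ~20 g) kept on folate-deficient diet ad libitum for 14 d before bilateral subcutaneous IGROV1 implantation; a control cohort was fed standard folate-replete chow. 5 mice/group, nonselectively randomized. […] Tumors measured twice weekly, body weights daily. T/C from median tumor burdens.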

Data set [21] has as its system IGROV-1. The data set can be described thus: Antitumor activity against human IGROV1 cells xenografted in NCR SCID mouse assessed as time for tumor growth delay at 95 mg/kg, iv treated once daily for 4 days per week for 4 weeks starting from 3 days post implantation. In kind it is functional. The note with it: in the assay text read “32 mg/kg” for “95 mg/kg”. In short, it runs like this: as §2

Data set [22] is described as follows: Toxicity in NCR SCID mouse xenografted with human IGROV1 cells at 32 mg/kg, iv treated once daily for 4 days per week for 3 weeks starting from 3 days post implantation. In kind it is organism-based. The conditions noted are these: in vivo. In short, it runs like this: (§4)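 Female ICR SCID mice on a folate-deficient diet for 14 days before bilateral subcutaneous IGROV1 implants. Randomized at 5 mice/group. […] Body weights recorded daily; tumors measured twice weekly.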

Data set [23] is described as follows: Toxicity in NCR SCID mouse xenografted with human IGROV1 cells assessed as weight loss median nadir at 32 mg/kg, iv treated once daily for 4 days per week for 3 weeks starting from 3 days post implantation and measured at day 14 post last dose relative to control. In kind it is organism-based. The note with it: in vivo. Put shortly: as §3
A short description of data set [24]: Toxicity in NCR SCID mouse xenografted with human IGROV1 cells assessed as weight loss median nadir at 32 mg/kg, iv treated once daily for 4 days per week for 3 weeks starting from 3 days post implantation and measured at day 18 post last dose relative to control. In kind it is organism-based. The conditions noted are these: in vivo. In short, it runs like this:
as §4

A short description of data set [25]: Toxicity in NCR SCID mouse xenografted with human IGROV1 cells assessed as weight loss median nadir at 32 mg/kg, iv treated once daily for 4 days per week for 4 weeks starting from 3 days post implantation and measured after conclusion of therapy. In kind it is organism-based. The note with it: in vivo.

Activity calls are given as the source filed them. No cut-off for these calls is given here. Some results are limits rather than exact numbers.

Chain of Folate receptor alpha (Homo sapiens) (P15328 25-234 limits assumed): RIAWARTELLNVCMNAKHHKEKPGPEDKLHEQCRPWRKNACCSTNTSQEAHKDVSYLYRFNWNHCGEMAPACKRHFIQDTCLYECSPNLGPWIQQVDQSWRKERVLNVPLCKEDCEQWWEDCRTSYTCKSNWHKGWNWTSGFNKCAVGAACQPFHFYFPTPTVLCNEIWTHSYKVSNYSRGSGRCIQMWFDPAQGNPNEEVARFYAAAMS

A word on the IC50: it is the midpoint of a concentration-inhibition curve. A word on the inhibition: it is the relative decrease from the control value, in per cent. As usually defined, the Ki is a measure of affinity in units of concentration, obtained from inhibition or displacement. Regarding `Nc1nc2[nH]c(CCCCc3csc(C(=O)N[C@@H](CCC(=O)O)C(=O)O)c3F)cc2c(=O)[nH]1`, the IC50 was more than 1000 nM in [1]; 200 nM in the data set with IGROV-1 [11]; 66.9 nM with IGROV-1 [12]; 138 nM in the data set on IGROV-1 [13]; 1.79 nM with IGROV-1 [14]; 3.11 nM in the data set on A2780. This molecule gave an IC50 with IGROV-1 [15] of 1.9 nM. For the same molecule, the inhibition entry in data set [2] and in data set [18] was “inactive” in each case. Also, the inhibitory constant (Ki) in data set [3] was 250 nM. In addition, the inhibition in [4] lay within 60 to 85%; in [5], 90 to 95%. Besides, the inhibition result in [6] and in data set [7] was “Active” throughout. The result with IGROV-1 [8] and in the data set with IGROV-1 [10] was inactive. For the same molecule, in the data set on IGROV-1 [9], the outcome was Active. Also, the Activity in [16] is 15.7%; in [17], 12.1%; in [19] it was “Non-Toxic”.
Consider `Nc1nc2[nH]c(CCCc3ccc(C(=O)N[C@@H](CCC(=O)O)C(=O)O)s3)cc2c(=O)[nH]1`, for which the IC50 in [1] was 355 nM; in the data set on IGROV-1 [11], 270 nM; with IGROV-1 [12], 74.6 nM; in the data set on IGROV-1 [14], 10.1 nM; with A2780, 27.4 nM; in the data set on IGROV-1 [15] it was 16.7 nM. Further, the inhibition entry in data set [2] and in data set [18] was “inactive” throughout. Moreover, in data set [6], the inhibition entry was “Active”. In addition, the Activity with IGROV-1 [20] was 108 mg; in data set [22], “Non-Toxic”; in data set [23], 15.7%; in data set [24], 12.1%; in [25] it was “Non-Toxic”. In the data set with IGROV-1 [21], the Time is 35 days.
